Activity calls are given as the source filed them.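 Rule for the calls, unless noted: active = potentiation averaged over duplicate wells exceeding buffer-only control mean by more than 3 SD; inactive = the rest.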
Key:
[1] = nonspecific flux increase, KCNQ1-free cells – parental CHO cells, counter-screen for KCNQ1 potentiator project (AID 493006;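 active = duplicate-averaged activation above buffer control mean plus 5 SD of those controls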); conditions: parental CHO-K1 cells, FluxOR thallium flux, at 10 µM; active compounds read high
Procedure, shortened: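 Benchmarks – buffer and R-L3 controls · Assay system – untransfected host CHO-K1 cells with FluxOR thallium dye · Measure – fluorescence change ratio scaled 0% buffer, 100% R-L3 · Technique – kinetic thallium-flux fluorescence · Timing – overnight 37 °C plating, 90 min RT dye, 20 min compound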

[2] = target: Potassium voltage-gated channel subfamily KQT member 1 (Homo sapiens) (UniProt P51787); test: enhancement of KCNQ1 channel thallium flux – FluxOR thallium flux, CHO cells, duplicates, confirmation (AID 493007); conditions: KCNQ1 cell line, FluxOR thallium flux fluorescence, at 10 µM; active compounds read high, % of reference activator effect, buffer zero;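 for outcome: cells depolarized by a potassium plus thallium sulfate stimulus after compound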
Procedure, shortened: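 Material: CHO cells stably expressing the KCNQ1 potassium channel / Times: dye 90 min then compound 20 min, both at room temperature / Detection: kinetic thallium influx fluorescence with FluxOR dye, 10 s baseline, 110 s post-stimulus / Benchmarks: buffer-only wells as 0% and R-L3 activator as 100% / Replicates: each compound tested in duplicate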

[3] = target: Potassium voltage-gated channel subfamily KQT member 2 (Rattus norvegicus) (UniProt O88943); test: KCNQ2 thallium flux enhancement – KCNQ2-CHO-K1 cells, selectivity assay for KCNQ1 potentiator project (AID 493009;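 active = mean duplicate potentiation above the buffer control mean plus 5 SD of buffer wells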;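 note: assay conditions were tuned for KCNQ1 rather than KCNQ2 modulators; signal is max minus min fluorescence divided by baseline after thallium stimulus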); conditions: FluxOR thallium flux fluorescence, at 10 µM; active compounds read high, scaled: buffer 0, activator control 100
[4] = target: Potassium voltage-gated channel subfamily KQT member 1 (Homo sapiens) (UniProt P51787); test: KCNQ1 activators by electrophysiology – IonWorks patch clamp, KCNQ1-CHO cells, orthogonal assay for KCNQ1 potentiator project, confirmation (AID 493184;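 active = current rise at least 3 SD above the untreated control mean in each of two repeat wells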); conditions: automated patch clamp current, at 10 µM; active compounds read high
Procedure, shortened: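 Probe or stimulus: depolarizing pulse to +40 mV from -90 mV; Material: CHO cells carrying KCNQ1; Compound: one dose, 10 µM final; Signal: automated voltage clamp, amphotericin B perforated patch; Read-out basis: percent current increase versus pre-compound level; Buffer or medium: pH 7.4 external bath; Replication: duplicates.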

[5] = target: Potassium voltage-gated channel subfamily E member 1 (Homo sapiens) + Potassium voltage-gated channel subfamily KQT member 1 (Homo sapiens) (UniProt P15382+P51787); test: KCNQ1-E1 channel activation – thallium flux, CHO-K1 KCNQ1/E1 cells, selectivity assay for KCNQ1 potentiator project, confirmation (AID 493186;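 active = mean duplicate activation above the buffer control mean plus 5 SD of those controls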); conditions: FluxOR thallium flux, at 10 µM; active compounds read high
Procedure, shortened: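 system = KCNQ1/E1-expressing stable CHO-K1 cell line | doses = single compound concentration per well | times = dye 90 min, compound 20 min, room temperature | measured by = FluxOR Tl+ flux fluorescence, kinetic read | evaluation = fluorescence rise relative to baseline, as percent of R-L3 response above buffer | controls = buffer and R-L3 | replicates = duplicate wells per compound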

Chain of Potassium voltage-gated channel subfamily KQT member 2 (Rattus norvegicus) (O88943 whole entry, looked up): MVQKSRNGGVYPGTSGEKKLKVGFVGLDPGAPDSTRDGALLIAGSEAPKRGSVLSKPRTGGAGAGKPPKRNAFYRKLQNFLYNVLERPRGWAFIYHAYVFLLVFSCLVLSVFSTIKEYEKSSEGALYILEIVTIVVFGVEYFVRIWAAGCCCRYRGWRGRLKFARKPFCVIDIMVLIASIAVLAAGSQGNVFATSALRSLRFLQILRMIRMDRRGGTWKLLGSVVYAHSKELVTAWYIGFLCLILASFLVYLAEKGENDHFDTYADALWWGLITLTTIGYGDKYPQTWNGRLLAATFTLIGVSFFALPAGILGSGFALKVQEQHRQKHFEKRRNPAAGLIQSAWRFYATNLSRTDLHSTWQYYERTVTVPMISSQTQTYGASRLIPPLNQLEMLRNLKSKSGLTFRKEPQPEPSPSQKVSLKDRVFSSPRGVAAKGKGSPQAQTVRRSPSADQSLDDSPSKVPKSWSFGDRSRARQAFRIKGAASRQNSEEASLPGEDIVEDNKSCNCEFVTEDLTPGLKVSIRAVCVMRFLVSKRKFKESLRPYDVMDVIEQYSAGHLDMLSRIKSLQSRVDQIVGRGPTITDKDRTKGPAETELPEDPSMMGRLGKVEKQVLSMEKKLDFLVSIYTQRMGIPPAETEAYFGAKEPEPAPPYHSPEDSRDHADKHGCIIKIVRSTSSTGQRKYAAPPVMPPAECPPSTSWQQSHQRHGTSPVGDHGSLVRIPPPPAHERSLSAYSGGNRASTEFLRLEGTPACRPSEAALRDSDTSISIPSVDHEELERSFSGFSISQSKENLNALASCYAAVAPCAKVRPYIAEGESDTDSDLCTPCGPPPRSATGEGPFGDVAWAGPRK
Chain of Potassium voltage-gated channel subfamily KQT member 1 (Homo sapiens) (P51787 whole entry, looked up): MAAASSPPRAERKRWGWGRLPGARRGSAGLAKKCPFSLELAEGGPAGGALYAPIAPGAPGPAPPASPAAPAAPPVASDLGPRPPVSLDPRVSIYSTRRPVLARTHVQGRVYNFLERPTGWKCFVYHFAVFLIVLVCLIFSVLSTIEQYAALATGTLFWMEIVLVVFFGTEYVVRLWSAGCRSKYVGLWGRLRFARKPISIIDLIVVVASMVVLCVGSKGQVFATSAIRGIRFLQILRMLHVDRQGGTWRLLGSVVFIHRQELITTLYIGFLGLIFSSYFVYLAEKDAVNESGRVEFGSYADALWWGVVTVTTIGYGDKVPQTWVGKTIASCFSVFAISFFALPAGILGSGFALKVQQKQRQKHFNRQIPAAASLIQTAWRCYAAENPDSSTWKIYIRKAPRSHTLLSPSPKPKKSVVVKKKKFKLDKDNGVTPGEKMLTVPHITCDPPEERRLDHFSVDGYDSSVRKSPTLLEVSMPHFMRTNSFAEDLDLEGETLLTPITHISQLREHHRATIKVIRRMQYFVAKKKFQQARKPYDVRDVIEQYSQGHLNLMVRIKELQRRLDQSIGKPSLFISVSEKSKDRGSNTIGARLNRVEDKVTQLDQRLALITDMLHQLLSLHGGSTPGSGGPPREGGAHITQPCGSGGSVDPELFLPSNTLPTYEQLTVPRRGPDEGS
Chain of Potassium voltage-gated channel subfamily E member 1 (Homo sapiens) + Potassium voltage-gated channel subfamily KQT member 1 (Homo sapiens) (P51787 whole entry, looked up): as the sequence (P51787 whole entry, looked up) above

Compound | outcome [1] | outcome [2] | outcome [3] | outcome [4] | outcome [5] | potentiation [2] | potentiation [3] | activation [5]
Cc1ccsc1/C=N/Nc1nc2ccccc2s1 | inactive | inactive | inactive | inactive | inactive |  |  | 
O=C(CSc1nnc(-c2ccco2)o1)Nc1cccc([N+](=O)[O-])c1 | inactive | inactive | inactive | inactive | inactive |  |  | 
CN(C)c1cccc(C(=O)N2CCCC(C(=O)c3cc(F)ccc3F)C2)c1 (stereo not given) | inactive | inactive | inactive | inactive | inactive |  |  | 
CCn1c(SCC(=O)Nc2ccccc2F)nnc1-c1cnccn1 | inactive | inactive | inactive | inactive | inactive |  |  | 
Cc1nc(=S)c2c([nH]1)-c1ccccc1CC21CCCCC1 | inactive |  |  | inactive | inactive | 84.5% (active) | 180% (active) | 
CC1CC(=S)Nc2ccccc2N1C(=O)Nc1ccccc1 (stereo not given) | inactive | inactive | inactive | inactive | inactive |  |  | 
COC(=O)c1sc(NC(=S)NC(=O)c2ccccc2)nc1C | inactive | inactive | inactive | inactive | inactive |  |  | 
Cc1cccc(C(=O)NC(=S)NNC(=O)COc2c(C)cccc2C)c1 | inactive |  |  | inactive | inactive | 29.5% (active) | 176% (active) | 
OCCN(CCO)c1ccc(C(c2ccccc2Cl)c2ccc(N(CCO)CCO)cc2Cl)c(Cl)c1 | inactive |  | inactive | inactive | inactive | 34.5% (active) |  | 
N#Cc1ccccc1OCCN1C(=O)c2ccccc2C1=O | inactive | inactive | inactive | inactive | inactive |  |  | 
O=c1oc2ccccc2c(Cl)c1CN1CCCCC1 | inactive | inactive | inactive | inactive | inactive |  |  | 
COc1ccc2c(c1)[nH]c1c(=O)n(/N=C/c3ccc(OC)c(CN4CCCC4)c3)cnc12 | inactive | inactive | inactive | inactive | inactive |  |  | 
CC(Sc1cccc[n+]1[O-])c1ccccc1 (stereo not given) | inactive | inactive | inactive | inactive | inactive |  |  | 
Cc1ccc(OCCn2c(=S)[nH]c3ccccc32)c(C(C)C)c1 | inactive |  | inactive | inactive | inactive | 119% (active) |  | 
COc1ccc(C2CC(c3c(-c4ccccc4)c4cc(Cl)ccc4[nH]c3=O)=NN2S(C)(=O)=O)cc1OC (stereo not given) | inactive | inactive | inactive | inactive | inactive |  |  | 
O=C(CSc1ccccn1)N1CCN(S(=O)(=O)c2ccc(Cl)cc2)CC1 | inactive | inactive | inactive | inactive | inactive |  |  | 
COc1ccc(OC)c(NC(=S)N2CCC(C(O)(c3ccccc3)c3ccccc3)CC2)c1 | inactive |  |  | inactive | inactive | 43% (active) | 174% (active) | 
O=C(CNc1ccc(Br)cc1)NNC1=NCCC1 | inactive | inactive |  | inactive | inactive |  | 142% (active) | 
Cc1cccc(N2CCN(C(=O)Cn3sc4nc(C)cc(C)c4c3=O)CC2C)c1 (stereo not given) | inactive | inactive | inactive | inactive | inactive |  |  | 
C=CCn1c(O)c(N=NC(=S)Nc2ccc(OC)cc2)c2ccccc21 | inactive |  | inactive | inactive | inactive | 33.5% (active) |  | 

Compound | outcome [1] | outcome [2] | outcome [3] | outcome [4] | outcome [5] | potentiation [2] | potentiation [3] | activation [5]
COC(=O)N/N=C/c1cc(C)n(-c2ccc(Br)cc2)c1C | inactive | inactive | inactive | inactive | inactive |  |  | 
Cc1ccc(C2C(C#N)=C(N)OC3=C2C(=O)CC(C)(C)C3)s1 (stereo not given) | inactive | inactive | inactive | inactive | inactive |  |  | 
CCn1c(O)c(N=NC(=S)NCC2CCCO2)c2ccccc21 (stereo not given) | inactive | inactive | inactive | inactive | inactive |  |  | 
COc1cc(/C=C2\C(=O)N(CCC#N)N=C2C)c(Br)cc1OC(C)C | inactive | inactive | inactive | inactive | inactive |  |  | 
O=c1cc2c(nn1Cc1c(Cl)cccc1Cl)-c1ccccc1CC2 | inactive |  | inactive | inactive | inactive | 24% (active) |  | 
C=CCSc1nc2c(c(=O)[nH]1)C(C(C)C)C(C#N)=C(N)O2 (stereo not given) | inactive | inactive | inactive | inactive | inactive |  |  | 
Clc1ccc(Nc2ccc(Cl)nn2)cc1 | inactive | inactive |  | inactive | inactive |  | 147% (active) | 
CCn1c(=S)sc2nc(C)sc21 | inactive | inactive | inactive | inactive | inactive |  |  | 
CN(C(=O)c1ccc2c(c1)OCO2)C1CCCCC1 | inactive | inactive | inactive | inactive | inactive |  |  | 
Cc1ccc(-n2ncc(C(=O)Nc3cc(Cl)cc(Cl)c3)c2C2CCNCC2)cc1C | inactive | inactive | inactive | inactive | inactive |  |  | 
Cc1ccc(C(=O)NC(=S)N(C)C2CCCCC2)cc1Br | inactive |  |  | inactive |  | 61% (active) | 159% (active) | 40.1% (active)
COc1ccc(-c2nnc(NC(=O)c3ccc(S(=O)(=O)N4CCCc5ccccc54)cc3)o2)cc1 | inactive | inactive | inactive | inactive | inactive |  |  | 
O=C(Nc1ccccc1Br)c1ccccc1-c1ccccc1 | inactive |  | inactive | inactive | inactive | 29.5% (active) |  | 
COC(=O)c1sc(NC(=S)NC(=O)c2cccc(C)c2)nc1C | inactive | inactive | inactive | inactive | inactive |  |  | 
COc1ccc(OCC(=O)NC(=S)NNC(=O)COc2ccc(Br)cc2Cl)cc1 | inactive |  | inactive | inactive | inactive | 18.5% (active) |  | 
CS(=O)(=O)c1ccc(Cl)c(NC(=O)c2cc(S(=O)(=O)N3CCOCC3)ccc2N2CCCC2)c1 | inactive | inactive | inactive | inactive | inactive |  |  | 
Cc1ccc(C)c(NC(=S)c2nc3ccccc3s2)c1 | inactive |  |  | inactive | inactive | 104% (active) | 143% (active) | 
Cc1cc(C)cc(-n2c(C)cc(/C=C3\C(=N)N4N=C(CC(C)C)SC4=NC3=O)c2C)c1 | inactive |  | inactive | inactive | inactive | 21.5% (active) |  | 
CCCOC(=O)C1=C(C)NC2=C(C(=O)CCC2)C1c1ccc(N(C)C)cc1 (stereo not given) | inactive | inactive | inactive | inactive | inactive |  |  | 
N#CC(c1ccccc1)c1ccc2c(C(F)(F)F)cc(C(F)(F)F)nc2n1 (stereo not given) | inactive |  | inactive | inactive | inactive | 129% (active) |  | 

Compound | outcome [1] | outcome [2] | outcome [3] | outcome [4] | outcome [5] | potentiation [2] | potentiation [3] | activation [5]
S=c1nc[nH]c2c1[nH]c1ccc(Cl)cc12 | inactive | inactive | inactive | inactive | inactive |  |  | 
CCOC(=O)N/C(N)=N/c1nc2ccccc2s1 | inactive | inactive | inactive | inactive | inactive |  |  | 
COc1ccc(-c2nc(=S)c3c([nH]2)Oc2ccc(C)cc2C3)cc1O | inactive |  | inactive | inactive | inactive | 28.5% (active) |  | 
CCOC(=O)c1c(NC(=O)CN2CCN(C(=O)c3ccco3)CC2)sc2c1CCCC2 | inactive |  | inactive | inactive | inactive | 39.5% (active) |  | 
COC(=O)N1C(=O)[C@@](Cc2ccccc2)(c2ccccc2)N1C(=O)OC | inactive |  | inactive | inactive | inactive | 24% (active) |  | 
CCOc1cc(CN2CCN(C(=O)CC(C)C)CC2)ccc1OC | inactive |  | inactive | inactive | inactive | 23.5% (active) |  | 
CC(Sc1nncs1)C(=O)NC1CCCCC1C (stereo not given) | inactive | inactive | inactive | inactive | inactive |  |  | 
Cc1ccc(C(=O)OCC(=O)NCCC2=CCCCC2)s1 | inactive | inactive | inactive | inactive | inactive |  |  | 
NS(=O)(=O)c1ccc(Sc2ccc3c(c2)CCC3)nc1 | inactive |  | inactive | inactive | inactive | 22.5% (active) |  | 
CCOc1ccc(OCCCN(C)C)cc1 | inactive | inactive | inactive | inactive | inactive |  |  | 
COc1ccc(OC)c(NC(=S)NC(=O)c2ccc(Br)o2)c1 | inactive | inactive | inactive | inactive | inactive |  |  | 
O=c1c2cc(F)ccc2[nH]c(=S)n1Cc1ccc(F)cc1 | inactive | inactive | inactive | inactive | inactive |  |  | 
CN(Cc1ccccc1)C(=S)NC(=O)c1ccccc1 | inactive |  |  | inactive | inactive | 21.5% (active) | 157% (active) | 
Cc1cccc(C(=O)NN2C(=O)C3C(c4ccccc4)C=CC(c4ccccc4)C3C2=O)c1 (stereo not given) | inactive | inactive | inactive | inactive | inactive |  |  | 
CNC(=O)CC1C(=O)N(c2ccc(Cl)cc2)C(=S)N1CCc1ccc(OC)c(OC)c1 (stereo not given) | inactive | inactive | inactive | inactive | inactive |  |  | 
Cc1cc(C)cc(OCC(=O)NNC(=O)c2cc3ccccc3o2)c1 | inactive | inactive | inactive | inactive | inactive |  |  | 
COc1ccccc1NC(=O)CC1C(=O)NCCN1C(=O)Nc1ccc(Cl)c(Cl)c1 (stereo not given) | inactive |  |  | inactive | inactive | 37.5% (active) | 157% (active) | 
CC(C)c1ccc(OCC(=O)NNC(=S)NC(=O)c2cccs2)c(Br)c1 | inactive |  | inactive | inactive | inactive | 22% (active) |  | 
COc1ccc(C(=O)NNC(=O)C(=O)NCc2ccccc2)cc1 | inactive |  |  | inactive | inactive | 29% (active) | 144% (active) | 
CC(=O)/C=C/c1ccc2ccccc2n1 | inactive | inactive | inactive | inactive | inactive |  |  | 
